In PMC6936494 (Proceedings of the National Academy of Sciences of the …, 2019):
Entries after “also recorded” stand apart in the source; their conditions may differ. Read-outs that look alike come from different tables or passages of the source.

Experiments:
full length LiaX = target: T1, full length LiaX (Enterococcus faecalis, UniProt Q834B6); assay: LL-37 binding by microscale thermophoresis, amine reactive dye, full length LiaX; design: species or system Enterococcus faecalis S613
T1 sequence (Q834B6 1-533): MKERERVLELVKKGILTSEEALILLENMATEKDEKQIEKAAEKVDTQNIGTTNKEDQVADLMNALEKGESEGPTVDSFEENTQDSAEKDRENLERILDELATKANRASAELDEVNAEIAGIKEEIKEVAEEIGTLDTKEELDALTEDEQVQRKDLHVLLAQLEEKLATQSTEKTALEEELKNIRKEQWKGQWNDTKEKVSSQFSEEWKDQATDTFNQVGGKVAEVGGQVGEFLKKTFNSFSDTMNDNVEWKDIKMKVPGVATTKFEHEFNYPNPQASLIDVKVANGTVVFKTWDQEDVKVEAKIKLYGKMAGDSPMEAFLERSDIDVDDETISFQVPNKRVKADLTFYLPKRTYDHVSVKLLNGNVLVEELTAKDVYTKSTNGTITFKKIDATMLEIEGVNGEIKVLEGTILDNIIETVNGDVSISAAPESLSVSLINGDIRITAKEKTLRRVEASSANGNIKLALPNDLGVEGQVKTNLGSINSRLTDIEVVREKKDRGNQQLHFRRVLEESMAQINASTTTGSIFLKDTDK
Method in brief: (§1)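 Recombinant LiaX (full length or N-terminal domain, His/SUMO-tagged) was expressed in E. coli BL-21 and nickel-column purified, then labeled with NT-647. Microscale thermophoresis ran at 25% LED power in 0.1 M phosphate buffer pH 7.4, 0.0027 M KCl, 0.137 M NaCl and 1 mM TCEP, with or without 5% DMSO. Fluorescence changes were recorded across increasing LL-37 variant concentrations to derive Kd.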

N-terminal LiaX = target: T2, N-terminal LiaX (Enterococcus faecalis, UniProt Q834B6); assay: LL-37 binding by microscale thermophoresis, amine reactive dye, N-terminal LiaX; design: species or system Enterococcus faecalis S613
T2 sequence (Q834B6 1-277): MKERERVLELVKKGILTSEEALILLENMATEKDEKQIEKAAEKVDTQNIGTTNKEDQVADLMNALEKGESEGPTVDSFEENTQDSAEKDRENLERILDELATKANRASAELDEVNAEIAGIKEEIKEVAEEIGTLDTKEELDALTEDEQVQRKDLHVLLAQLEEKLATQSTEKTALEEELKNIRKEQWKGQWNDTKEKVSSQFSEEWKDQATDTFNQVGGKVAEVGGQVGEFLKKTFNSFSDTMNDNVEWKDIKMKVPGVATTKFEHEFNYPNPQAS
Method in brief: as §1

[1] = target: T3, N-terminal domain of LiaX (Enterococcus faecalis, UniProt Q834B6); assay: Microscale thermophoresis with His-tag specific dye, N-terminal domain of LiaX; type: binding, Enterococcus faecalis S613
T3 sequence (Q834B6 1-275): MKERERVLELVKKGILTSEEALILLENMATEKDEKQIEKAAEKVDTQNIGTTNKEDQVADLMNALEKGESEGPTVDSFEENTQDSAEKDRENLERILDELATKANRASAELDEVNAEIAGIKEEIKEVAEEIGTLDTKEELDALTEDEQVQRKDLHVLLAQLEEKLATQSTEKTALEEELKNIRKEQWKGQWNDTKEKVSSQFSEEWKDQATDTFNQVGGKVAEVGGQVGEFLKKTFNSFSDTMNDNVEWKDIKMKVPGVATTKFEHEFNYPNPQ

[2] = target: N-terminal domain of LiaX (Enterococcus faecalis); assay: MST
[3] = target: N-terminal domain of LiaX (Enterococcus faecalis); assay: MST; remark: listed apart in the source
OG1RF and S613 = conditions: including against E. faecalis; ref [23], [24]; cited from earlier work
[4] = tested on: DAP-S E. faecalis strains; type: cell-based, Enterococcus faecalis
[5] = tested on: Staphylococcus aureus ATCC29213; assay: DAP MIC by broth microdilution with exogenous LiaX or N-terminal LiaX, S. aureus; type: cell-based; conditions: 50 nM exogenous protein
E. faecalis strains = assay: LL-37 killing assay; type: cell-based, Enterococcus faecalis; conditions: OG1RFΔliaR; 50 µg/ml LL-37, 2 h
liaFSR and liaXYZ = assay: qRT-PCR for liaFSR and liaXYZ expression; type: cell-based, Enterococcus faecalis; conditions: OG1RF
E. faecalis [6] = assay: C. elegans infection assay with exogenous N-terminal LiaX; type: in vivo, Enterococcus faecalis; host Caenorhabditis elegans
Method in brief: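 Recombinant N-terminal LiaX domain (His/SUMO-tagged) was expressed in E. coli BL-21 and nickel-column purified. Synchronized young adult worms (60–90) were infected with E. faecalis on BHI agar plus gentamicin (10 µg/mL). They were then moved to a liquid killing format (20% BHI broth, 80% M9W buffer) containing N-terminal LiaX at 0.1 to 500 nM, held at 25 °C, and deaths scored daily. Results come from 3 independent experiments, with Kaplan–Meier log-rank or 1-way ANOVA analysis.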

E. faecalis [7] = assay: Growth kinetics with LiaX; type: cell-based, Enterococcus faecalis; conditions: functional concentrations; 100 nM in BHI, OD600, 24 h

Q: With `CC[C@H](C)[C@H](NC(=O)[C@H](CCCCN)NC(=O)[C@H](CCC(=O)O)NC(=O)[C@H](CCCCN)NC(=O)[C@H](CO)NC(=O)[C@H](CCCCN)NC(=O)[C@H](CCCNC(=N)N)NC(=O)[C@H](Cc1ccccc1)NC(=O)[C@H](Cc1ccccc1)NC(=O)[C@H](CC(=O)O)NC(=O)CNC(=O)[C@H](CC(C)C)NC(=O)[C@@H](N)CC(C)C)C(=O)NCC(=O)N[C@@H](CCCCN)C(=O)N[C@@H](CCC(=O)O)C(=O)N[C@@H](Cc1ccccc1)C(=O)N[C@@H](CCCCN)C(=O)N[C@@H](CCCNC(=N)N)C(=O)N[C@H](C(=O)N[C@H](C(=O)N[C@@H](CCC(N)=O)C(=O)N[C@@H](CCCNC(=N)N)C(=O)N[C@H](C(=O)N[C@@H](CCCCN)C(=O)N[C@@H](CC(=O)O)C(=O)N[C@@H](Cc1ccccc1)C(=O)N[C@@H](CC(C)C)C(=O)N[C@@H](CCCNC(=N)N)C(=O)N[C@@H](CC(N)=O)C(=O)N[C@@H](CC(C)C)C(=O)N[C@H](C(=O)N1CCC[C@H]1C(=O)N[C@@H](CCCNC(=N)N)C(=O)N[C@H](C(=O)N[C@@H](CCC(=O)O)C(=O)N[C@@H](CO)C(=O)O)[C@@H](C)O)C(C)C)[C@@H](C)CC)C(C)C)[C@@H](C)CC` [LL-37] as the molecule, how does the Kd (full length LiaX) read?
A: The Kd was 8.26 ± 0.28 µM.

Q: What about the Kd (N-terminal LiaX) of the same molecule?
A: The Kd was 10.6 ± 0.43 µM.

Q: What about the Kd [1] of the same molecule?
A: The Kd was 5.27 ± 1.14 µM.

Q: Which Kd [2] does the source give for human cathelicidin LL-37 (peptide) here?
A: The Kd was 5.27 µM.

Q: What about the Kd [3] of the same molecule?
A: The Kd was 10.6 µM.

Q: With “SSLLEKGLDGAKKAVGGLGKLGKDAVEDLESVGKGAVHDVKDVLDSVL [DCD-1L]” as the molecule, how does the “binding affinity to N-terminal domain of LiaX” value ([1]; His-tag specific dye, DCD-1L tested up to 1,000 µM) read?
A: Its value is “no detectable binding affinity”.

Q: What about the “antimicrobial activity” value (OG1RF and S613) of the same molecule?
A: The value was “broad-spectrum antimicrobial activity, including against E. faecalis”.

B1: N-terminal LiaX: purified N-terminal LiaX (residues 1-277; His-tagged variant residues 1-275) (protein)
chain: MKERERVLELVKKGILTSEEALILLENMATEKDEKQIEKAAEKVDTQNIGTTNKEDQVADLMNALEKGESEGPTVDSFEENTQDSAEKDRENLERILDELATKANRASAELDEVNAEIAGIKEEIKEVAEEIGTLDTKEELDALTEDEQVQRKDLHVLLAQLEEKLATQSTEKTALEEELKNIRKEQWKGQWNDTKEKVSSQFSEEWKDQATDTFNQVGGKVAEVGGQVGEFLKKTFNSFSDTMNDNVEWKDIKMKVPGVATTKFEHEFNYPNPQ
modifications: labeled with a RED-tris-NTA his-tag specific dye (NanoTemper); left off: His6, C-terminal, kept
Q: Which results are given for B1?
A: increase in DAP MIC ([4]; OG1RF, 50 nM exogenous protein): over 8 fold; protection against DAP ([4]; OG1RF, 1 to 100 nM N-terminal LiaX, up to 200 nM full-length LiaX): high level of protection to OG1RF in a concentration-dependent manner; protection against DAP ([4]; OG1RFΔliaR, 50 nM exogenous protein): did not protect OG1RFΔliaR against DAP; increase in DAP MIC ([4]; S613, 50 nM exogenous protein): over 8 fold; change in DAP MIC [5]: did not change under any condition; protection from LL-37 killing (E. faecalis strains): did not protect OG1RFΔliaR from LL-37–mediated killing; transcription of liaFSR and liaXYZ (liaFSR and liaXYZ; 50 nM protein without DAP, vs untreated): no effect on the levels of transcription; LiaFSR activation relative to DAP alone or DAP with full-length LiaX (liaFSR and liaXYZ; N terminus of LiaX plus DAP): significantly higher and more pronounced; transcription of liaFSR and liaXYZ (liaFSR and liaXYZ; protein plus subinhibitory DAP, listed as N terminus of LiaX): maximal activation of the LiaFSR cell envelope stress response; also recorded: highly up-regulated; virulence in C. elegans (E. faecalis [6]; OG1RF and S613, 100 nM purified N-terminal LiaX (Fig. 6), listed as N terminus of LiaX): more virulent; also recorded: increased virulence; virulence in C. elegans, dose dependence (E. faecalis [6]; OG1RF or S613, 5-100 nM N-terminus LiaX): dose-dependent manner; virulence in C. elegans (E. faecalis [6]; OG1RFΔliaR and TMΔliaR, exogenous N terminus of LiaX): did not, however, alter the virulence; effect on growth of E. faecalis (E. faecalis [7]): no impact on the growth
